Screens deposited in PubChem BioAssay by several laboratories.
T cell modulator – T cell immune modulation candidate; 330,000 compounds, 0.068% hits; response (vesicle binding), % at 7 µM; 2C CD8+ T cell-vesicle binding, flow cytometry; active compounds read low;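 active = response, share of CD8 T cells binding vesicles, and their 90th percentile fluorescence all below set limits, cut at about 80% in these data, passing the limit was not always enough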;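 also: values below 100% mean blocked vesicle binding to the CD8+ T cells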
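Material: 2C TCR transgenic mouse naive CD8+ T cells, MACS-purified. Also added: QL9-charged Drosophila Ld/ICAM-1/B7-1 vesicles. Timing: binding 1.5 h at 37 °C. Measured by: high-throughput flow cytometry with anti-B7-1 and anti-CD8 staining. Read-out: percent CD8+ FL2 mean versus row control. Controls: Unloaded micro-vesicles (low), QL9 vesicles with 0.7% DMSO (high).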
MEX-5 binding – C. elegans MEX-5 TCR-2 RNA binding activity; 300,000 compounds, 0.38% hits; activity score (negative = inhibition of binding), % at 10 µM; MEX-5/FITC-TCR2 RNA binding, fluorescence polarization; active compounds read low; Q9XUB2; AID 1832;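 active = inhibition past about -25% in most replicates, and total fluorescence under double the plate's negative control median, limit read from the data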;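 also: 0% = DMSO and -100% = 5 µM competing unlabeled TCR2 RNA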
GRK2 inh – inhibitors of human GRK2 displacing RNA aptamer; bead flow cytometry, FAM-aptamer displacement from GRK2; P25098; inhibition of aptamer binding, % at 10 µM; 330,000 compounds, 0.59% hits;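 active = inhibition of aptamer binding above 40%, roughly 3 SD of noise, on plates passing a quality check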;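 also: median bead fluorescence of bound FAM aptamer so fluorescent compounds give negative values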
Target sequence (P25098 whole entry, looked up): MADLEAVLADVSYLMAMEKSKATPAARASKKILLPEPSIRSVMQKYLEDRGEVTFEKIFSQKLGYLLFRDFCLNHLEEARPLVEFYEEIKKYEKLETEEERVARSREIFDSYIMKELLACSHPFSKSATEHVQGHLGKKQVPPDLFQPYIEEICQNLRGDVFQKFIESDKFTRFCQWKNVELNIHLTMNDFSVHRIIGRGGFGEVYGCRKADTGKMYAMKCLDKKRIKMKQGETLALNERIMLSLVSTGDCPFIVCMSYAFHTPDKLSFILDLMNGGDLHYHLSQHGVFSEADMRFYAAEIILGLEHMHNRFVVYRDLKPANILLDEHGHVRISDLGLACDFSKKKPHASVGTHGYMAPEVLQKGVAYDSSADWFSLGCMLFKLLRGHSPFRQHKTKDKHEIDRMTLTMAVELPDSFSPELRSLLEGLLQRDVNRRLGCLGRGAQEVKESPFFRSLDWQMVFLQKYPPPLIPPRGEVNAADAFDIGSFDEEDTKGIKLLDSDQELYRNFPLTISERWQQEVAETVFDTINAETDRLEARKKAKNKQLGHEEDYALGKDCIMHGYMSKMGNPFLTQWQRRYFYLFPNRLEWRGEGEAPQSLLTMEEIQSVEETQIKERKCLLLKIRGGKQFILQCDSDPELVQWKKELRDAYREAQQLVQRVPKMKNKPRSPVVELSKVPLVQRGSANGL
EBV gp42 inh – inhibitors of Epstein-Barr virus glycoprotein 42; Fluorescence polarization binding assay, mP read-out; inhibition, % (tested at 21.74 µM); 220,000 compounds, 0.42% hits; in the data active = inhibition above about 50%
Keap1-Nrf2 PPI – disrupts human Keap1 binding to Nrf2 peptide; AID 504523; 340,000 compounds, 0.15% hits; Keap1 Kelch-Nrf2 peptide fluorescence polarization, 1536-well; Q14145; inhibition, % at 9.4 µM; in the data active = inhibition above about 12%;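 also: human Keap1 Kelch domain with fluorescein labeled Nrf2 9mer peptide probe; 0% = neutral control wells and 100% = peptide positive control; higher means more block of Keap1 binding to Nrf2 peptide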
LANA DNA inh – inhibitors of KSHV LANA C-terminal domain DNA binding; MBP-C-LANA/FAM-LBS DNA binding, fluorescence polarization; inhibition, % at 9 µM; 340,000 compounds, 0.078% hits;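 active = highest replicate inhibition at or above 60% at 9 µM, even if other replicates fall short; inactive = all replicates below 60% inhibition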;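 also: 0% = neutral control wells and 100% = 4 µM acridine orange control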
GRK2 inh confirm – human GRK2 inhibition confirmation, cherry pick 1; shares compounds with GRK2 inh; bead-bound GRK2, FAM-aptamer displacement, flow cytometry; aptamer displacement, % at 10 µM; 2,000 compounds, 4% hits; AID 504451;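 active = aptamer displacement above 40%, near three times the noise of non-fluorescent compounds, on plates passing quality checks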;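 also: negative values mostly reflect intrinsic compound fluorescence rather than true enhancement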
FAM quench CP1 – aptamer fluorescence quenching in GRK2 counter-screen. shares compounds with GRK2 inh. Carboxyfluorescein RNA aptamer on beads, flow cytometry quenching; active compounds read low. fluorescence response (% of DMSO), % at 10 µM. 2,000 tested, under 10 active. AID 504580;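 active = compounds that quench the bead-bound fluorescent RNA probe, cutting fluorescence to under half of the solvent control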;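 also: counterscreen run without GRK2 so only probe quenching by compound is measured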
GRK2 confirm 2 – confirmation of human GRK2 inhibitors binding RNA aptamer site; shares compounds with GRK2 inh; bead-bound GRK2, FAM-aptamer displacement, flow cytometry; inhibition of aptamer binding, % at 10 µM; 360 tested, under 10 active; AID 504782;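 active = inhibition of aptamer binding above 40%, about triple the noise seen with nonglowing compounds, on plates passing quality control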;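 also: negative values mostly come from compounds that fluoresce themselves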
FAM quench SP – aptamer fluorescence quenching in GRK2 counter-screen. shares compounds with GRK2 inh. carboxyfluorescein RNA aptamer beads, flow cytometry quenching; active compounds read low. fluorescence response vs DMSO, % at 10 µM. 360 tested, under 10 active. AID 588494;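 active = response vs DMSO under 50%, meaning signal dropped by over half, treated as fluorescence quencher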;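 also: labelled aptamer on streptavidin beads without GRK2 as a quench counter-screen; 100% = bead fluorescence of DMSO wells and lower means quenching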
Active calls of the source: *. Most compounds without a hit are left out; they make up all but 1.3% or so of the library.

How did OCCc1ccccc1 do in these assays?
T cell modulator: 492; MEX-5 binding: 4; GRK2 inh: 20; GRK2 inh confirm: -2; FAM quench CP1: 99

What do the screens show for `COc1ccc(N2CCN(C(=O)CCC(=O)N3Cc4ccccc4Oc4ncccc43)CC2)cc1`?
T cell modulator: 345; MEX-5 binding: 3; GRK2 inh: 3; Keap1-Nrf2 PPI: 4; LANA DNA inh: 1

How did CN(c1ncc(C(F)(F)F)cc1Cl)N1C(=O)c2cccc([N+](=O)[O-])c2C1=O do in these assays?
T cell modulator: 394; MEX-5 binding: 4; GRK2 inh: 57*; EBV gp42 inh: 6; Keap1-Nrf2 PPI: 2; LANA DNA inh: 0; GRK2 inh confirm: 0; FAM quench CP1: 102

What do the screens show for `Cc1ccc(NC(=O)C(C)Sc2nnc3ccccn23)cc1` (stereo unspecified)?
T cell modulator: 134; GRK2 inh: 3; Keap1-Nrf2 PPI: -4; LANA DNA inh: -1

What do the screens show for `Cc1ccc(CNC(=O)Cc2ccc(-n3cccc3)cc2)cc1`?
T cell modulator: 224; MEX-5 binding: 0; GRK2 inh: 1; EBV gp42 inh: -5; Keap1-Nrf2 PPI: -7; LANA DNA inh: 0

What do the screens show for `O=C1CC(c2ccc3c(c2)OCCO3)Oc2ccc([N+](=O)[O-])cc21` (stereo unspecified)?
T cell modulator: inactive; MEX-5 binding: 0; GRK2 inh: 42*; Keap1-Nrf2 PPI: -6; LANA DNA inh: -2; GRK2 inh confirm: -2; FAM quench CP1: 102

How did Cc1c(NC(=O)Nc2ccccc2[N+](=O)[O-])c(=O)n(-c2ccccc2)n1C do in these assays?
T cell modulator: 463; MEX-5 binding: 0; GRK2 inh: 13; Keap1-Nrf2 PPI: -1; LANA DNA inh: 1; GRK2 inh confirm: 1; FAM quench CP1: 101

Results for Cc1ccc(NC2c3ncccc3C(=O)N2Cc2ccc(F)cc2)cc1 (stereo unspecified) ?
T cell modulator: 269; MEX-5 binding: 0; GRK2 inh: 76*; EBV gp42 inh: -8; Keap1-Nrf2 PPI: 3; LANA DNA inh: 2; GRK2 inh confirm: 0; FAM quench CP1: 104

What do the screens show for `Cc1ccc(NC(=O)CCS(=O)(=O)c2ccc3c(c2)NC(=O)C(C)S3)cc1Cl` (stereo unspecified)?
T cell modulator: 142; MEX-5 binding: -4; GRK2 inh: 2; Keap1-Nrf2 PPI: -2; LANA DNA inh: 3; GRK2 confirm 2: -2; FAM quench SP: 99

What do the screens show for `O=C1CC(c2ccco2)CC(O)=C1C=NCCO` (stereo unspecified)?
T cell modulator: 608; MEX-5 binding: -1; GRK2 inh: 3; EBV gp42 inh: -70; Keap1-Nrf2 PPI: 4; LANA DNA inh: 1

How did COc1ccc(CC2(CO)CCN(Cc3cnn(-c4ccc(F)cc4)c3)CC2)cc1 do in these assays?
T cell modulator: 78; MEX-5 binding: 3; GRK2 inh: 7; EBV gp42 inh: -1; Keap1-Nrf2 PPI: 4; LANA DNA inh: 4

Results for COC(=O)c1ccc(/C=C/c2c(-c3ccc(OC)cc3)oc3ccccc23)cc1 ?
T cell modulator: 381; MEX-5 binding: 0; GRK2 inh: 4; Keap1-Nrf2 PPI: 2; LANA DNA inh: -3

How did Cc1ccc(Nc2nc(=O)c3cc([N+](=O)[O-])ccc3s2)cc1 do in these assays?
T cell modulator: 214; MEX-5 binding: -5; GRK2 inh: 0; EBV gp42 inh: 4; Keap1-Nrf2 PPI: -5; LANA DNA inh: 0
